Results: ChEMBL document CHEMBL5579886, “Selective Degradation of MLK3 by a Novel CEP1347-VHL-02 PROTAC Compound Limits the Oncogenic Potential of TNBC” (J Med Chem, 2024)
The source made the active and inactive calls. The calls are words filed in the database; no cut-off is given here.

Columns and labels:
[1] = target: T1, von Hippel-Lindau disease tumor suppressor/Mitogen-activated protein kinase kinase kinase 11 (Homo sapiens, UniProt Q16584+P40337); assay: PROTAC activity at VHL/DOX-inducible MLK3 (unknown origin) overexpressed in human A-375 cells assessed as protein degradation at 0.1 uM incubated for 24 hrs by immunoblot analysis; type: cell-based
Summary of the method: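 A375 cells with DOX-inducible MLK3 were seeded at 100 000/well and induced with 1 μg/mL DOX for 24 h. Eight VHL-based PROTACs were then tested at 0.1–5 μM for 24 h, with DMSO as control. MLK3 was detected by ECL immunoblot of RIPA lysates, normalised to GAPDH or β-actin.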
Target sequence in this assay (P40337 whole entry, looked up): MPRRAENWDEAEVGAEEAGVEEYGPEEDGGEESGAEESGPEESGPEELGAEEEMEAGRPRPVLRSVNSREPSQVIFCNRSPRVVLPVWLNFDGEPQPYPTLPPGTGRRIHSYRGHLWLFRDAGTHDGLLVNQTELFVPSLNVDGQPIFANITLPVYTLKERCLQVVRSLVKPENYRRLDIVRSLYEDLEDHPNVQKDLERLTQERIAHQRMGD
Target sequence in this assay (Q16584 whole entry, looked up): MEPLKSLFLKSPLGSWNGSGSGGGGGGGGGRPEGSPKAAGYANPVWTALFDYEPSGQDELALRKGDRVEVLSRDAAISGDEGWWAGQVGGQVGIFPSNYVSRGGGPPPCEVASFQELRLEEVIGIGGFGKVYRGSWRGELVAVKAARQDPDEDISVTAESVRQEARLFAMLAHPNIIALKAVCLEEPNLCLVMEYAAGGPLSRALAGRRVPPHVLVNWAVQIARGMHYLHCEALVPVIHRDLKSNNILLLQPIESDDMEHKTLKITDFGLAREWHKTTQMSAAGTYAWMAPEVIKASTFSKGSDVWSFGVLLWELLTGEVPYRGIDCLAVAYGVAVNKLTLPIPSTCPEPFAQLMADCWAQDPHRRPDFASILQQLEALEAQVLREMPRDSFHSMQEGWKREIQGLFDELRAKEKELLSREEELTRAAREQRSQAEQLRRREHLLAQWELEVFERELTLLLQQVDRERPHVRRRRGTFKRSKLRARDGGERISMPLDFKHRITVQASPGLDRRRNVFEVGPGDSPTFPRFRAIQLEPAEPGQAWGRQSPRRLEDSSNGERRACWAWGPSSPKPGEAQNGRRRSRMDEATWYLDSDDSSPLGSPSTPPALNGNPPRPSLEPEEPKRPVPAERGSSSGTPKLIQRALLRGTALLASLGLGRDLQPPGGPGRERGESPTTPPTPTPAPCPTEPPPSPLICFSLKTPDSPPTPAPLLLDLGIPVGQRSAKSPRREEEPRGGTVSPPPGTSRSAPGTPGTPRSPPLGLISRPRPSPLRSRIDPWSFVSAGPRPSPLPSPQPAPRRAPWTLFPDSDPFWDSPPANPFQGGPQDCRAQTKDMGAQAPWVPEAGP

[2] = target: T1, von Hippel-Lindau disease tumor suppressor/Mitogen-activated protein kinase kinase kinase 11; assay: PROTAC activity at VHL/DOX-inducible MLK3 (unknown origin) overexpressed in carfilzomib-treated human HCC1806 cells assessed as protein degradation at 0.25 to 1 uM measured after 7 hrs by immunoblot analysis; type: cell-based; conditions: dose 0.25-1 µM
Summary of the method: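 HCC1806 cells with DOX-inducible MLK3 were induced with 1 μg/mL DOX for 24 h. They were pretreated with 1 μM carfilzomib (proteasome inhibitor) for 1 h, then with PROTAC at 0.25–1 μM for 7 h, with DMSO as control. MLK3 was assessed by ECL immunoblot.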
Target sequence in this assay (P40337 whole entry, looked up): as the sequence (P40337 whole entry, looked up) above
Target sequence in this assay (Q16584 whole entry, looked up): as the sequence (Q16584 whole entry, looked up) above

[3] = target: T1, von Hippel-Lindau disease tumor suppressor/Mitogen-activated protein kinase kinase kinase 11; assay: PROTAC activity at VHL/DOX-inducible MLK3 (unknown origin) overexpressed in human HCC1806 cells assessed as protein degradation at 0.5 uM measured after 24 hrs by shotgun proteomic analysis; type: cell-based
Summary of the method: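 HCC1806 cells with DOX-inducible MLK3 were seeded at 150 000/well and induced with DOX for 24 h, then treated with 0.5 μM PROTAC or DMSO for 24 h. Total lysates were chloroform/methanol precipitated, reduced and alkylated with TCEP/CAA, and trypsin-digested at 37 °C overnight. Shotgun LC-MS/MS followed, with log2 fold change and t-test p-values (n = 3).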
Target sequence in this assay (P40337 whole entry, looked up): as the sequence (P40337 whole entry, looked up) above
Target sequence in this assay (Q16584 whole entry, looked up): as the sequence (Q16584 whole entry, looked up) above

[4] = target: T1, von Hippel-Lindau disease tumor suppressor/Mitogen-activated protein kinase kinase kinase 11; assay: PROTAC activity at VHL/MLK3 in human MCF7 cells assessed as protein degradation at 1 uM by Western blot analysis; type: cell-based; conditions: time 4-48 hrs, TDE = time-dependent effect
Target sequence in this assay (P40337 whole entry, looked up): as the sequence (P40337 whole entry, looked up) above
Target sequence in this assay (Q16584 whole entry, looked up): as the sequence (Q16584 whole entry, looked up) above

[5] = target: T1, von Hippel-Lindau disease tumor suppressor/Mitogen-activated protein kinase kinase kinase 11; assay: PROTAC activity at VHL/MLK3 in human MDA-MB-468 cells assessed as half life of protein degradation at 1 uM by Western blot analysis; type: cell-based
Summary of the method: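 Endogenous MLK3: cells seeded at 100 000/well, treated next day with 1 μM PROTAC for 4–48 h, DMSO control; immunoblot with GAPDH or β-actin loading control. Remaining MLK3 quantified over time and t1/2 derived.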
Target sequence in this assay (P40337 whole entry, looked up): as the sequence (P40337 whole entry, looked up) above
Target sequence in this assay (Q16584 whole entry, looked up): as the sequence (Q16584 whole entry, looked up) above

[6] = target: T1, von Hippel-Lindau disease tumor suppressor/Mitogen-activated protein kinase kinase kinase 11; assay: PROTAC activity at VHL/MLK3 in human MDA-MB-468 cells assessed as protein degradation measured after 24 hrs by Western blot analysis; type: cell-based
Summary of the method: (§1)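 Endogenous MLK3: cells seeded at 100 000/well, treated next day for 24 h with PROTAC at 0.1–5 μM, DMSO control; immunoblot with GAPDH or β-actin loading control. Remaining MLK3 percentage plotted against concentration to derive DC50 and Dmax.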
Target sequence in this assay (Q16584 whole entry): as the sequence (Q16584 whole entry, looked up) above
Target sequence in this assay (P40337 whole entry): as the sequence (P40337 whole entry, looked up) above

[7] = target: T1, von Hippel-Lindau disease tumor suppressor/Mitogen-activated protein kinase kinase kinase 11; assay: PROTAC activity at VHL/MLK3 in human MCF7 cells assessed as protein degradation at 0.1 to 5 uM measured after 24 hrs by Western blot analysis relative to control; type: cell-based; conditions: dose 0.1-5 µM; summary of the method: as §1
Target sequence in this assay (P40337 whole entry, looked up): as above
Target sequence in this assay (Q16584 whole entry, looked up): as the sequence (Q16584 whole entry, looked up) above

MCF7 [8] = assay: Effect on MLK3 mRNA level in human MCF7 cells at 1 uM measured after 24 hrs by RT-qPCR analysis; type: functional, cell-based
Summary of the method: (§2)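 Total RNA extracted from MCF-7 and MDA-MB-468 cells 24 h after PROTAC treatment, purity and concentration checked spectrophotometrically, reverse transcribed to cDNA and MLK3 transcript quantified by RT-qPCR.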

MDA-MB-468 [9] = assay: Effect on MLK3 mRNA level in human MDA-MB-468 cells at 1 uM measured after 24 hrs by RT-qPCR analysis; type: functional, cell-based; summary of the method: as §2
[10] = target: T1, von Hippel-Lindau disease tumor suppressor/Mitogen-activated protein kinase kinase kinase 11; assay: PROTAC activity at VHL/MLK3 in human MCF7 cells assessed as protein degradation at 1 uM measured after 24 hrs by immunoblot analysis; type: cell-based
Summary of the method: (§3)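 MCF-7 and MDA-MB-468 cells were treated for 24 h across 0.1–5 μM, with DMSO as control. MLK3 was immunoblotted and quantified as percent remaining versus concentration, from which DC50 and Dmax were derived.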

[11] = target: T1, von Hippel-Lindau disease tumor suppressor/Mitogen-activated protein kinase kinase kinase 11; assay: PROTAC activity at VHL/MLK3 in human MDA-MB-468 cells assessed as protein degradation at 1 uM measured after 24 hrs by immunoblot analysis; type: cell-based; summary of the method: as §3
[12] = target: von Hippel-Lindau disease tumor suppressor/Mitogen-activated protein kinase kinase kinase 10 (Homo sapiens) (UniProt Q02779+P40337); assay: PROTAC activity at IAP/MLK2 in human MDA-MB-468 cells assessed as protein degradation at 1 uM incubated for 24 hrs by immunoblot analysis; type: cell-based
Summary of the method: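 Endogenous MLK1, MLK2 or MLK4 levels in MCF-7 and MDA-MB-468 cells. Cells were grown in high-glucose DMEM with 10% FBS, seeded at 100 000 cells/well and treated the next day for 24 h, with DMSO as control. Lysis was in RIPA with protease inhibitor, followed by 10% SDS-PAGE, nitrocellulose transfer and ECL immunoblot with GAPDH or β-actin as loading control.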

[13] = target: T1, von Hippel-Lindau disease tumor suppressor/Mitogen-activated protein kinase kinase kinase 11; assay: PROTAC activity at VHL/MLK3 in human MCF7 cells assessed as decrease in JNK pathway at 1 uM measured after 24 hrs by immunoblot analysis; type: cell-based
[14] = target: T1, von Hippel-Lindau disease tumor suppressor/Mitogen-activated protein kinase kinase kinase 11; assay: PROTAC activity at VHL/MLK3 in human MDA-MB-468 cells assessed as decrease in JNK pathway at 1 uM measured after 24 hrs by immunoblot analysis; type: cell-based
MDA-MB-468 [15] = assay: Inhibition of colony formation in human MDA-MB-468 cells harboring siMLK3 by crystal violet staining based analysis; type: functional, cell-based
Summary of the method: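 MCF-7 or MDA-MB-468 seeded at 10 000 cells/well, transfected next day with MAP3K11 SMARTpool siRNA or nontargeting control siRNA; crystal violet staining 7 days after transfection. Knockdown confirmed by immunoblot.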

MDA-MB-468 [16] = assay: Growth inhibition of human MDA-MB-468 cell spheroids in hydrogel at 1 uM incubated for 10 days; type: functional, cell-based; conditions: time 10.0 day
Summary of the method: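 4000 cells plated on top of hydrogels and grown 10 days with 1 μM PROTAC or DMSO; spheroid formation and size scored.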

MDA-MB-468 [17] = assay: Growth inhibition of human MDA-MB-468 cell spheroids in low-attachment surface at 1 uM incubated for 10 days; type: functional, cell-based; conditions: time 10.0 day
Summary of the method: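 Cells grown 10 days in low-attachment surface plates in medium containing 1 μM PROTAC or DMSO; spheroid growth assessed.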

MDA-MB-468 [18] = assay: Induction of apoptosis in human MDA-MB-468 cells at 1 uM measured after 48 hrs by Annexin V-FITC/PI staining based flow cytometry; type: functional, cell-based
Summary of the method: (§4)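 Cells seeded at 50 000/well, treated 48 h with 1 μM PROTAC or DMSO; cells plus supernatant stained with Alexa Fluor488 Annexin V for 30 min at room temperature in the dark, PI added 5 min before flow cytometry. At least three repeats.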

MCF7 [19] = assay: Induction of apoptosis in human MCF7 cells at 1 uM measured after 48 hrs by Annexin V-FITC/PI staining based flow cytometry; type: functional, cell-based; summary of the method: as §4
[20] = PROTAC activity at IAP/MLK1 in human MCF7 cells assessed as protein degradation at 1 uM incubated for 24 hrs by immunoblot analysis

Chain of von Hippel-Lindau disease tumor suppressor/Mitogen-activated protein kinase kinase kinase 10 (Homo sapiens) (P40337 whole entry, looked up): as the sequence (P40337 whole entry, looked up) above
Chain of von Hippel-Lindau disease tumor suppressor/Mitogen-activated protein kinase kinase kinase 10 (Homo sapiens) (Q02779 whole entry, looked up): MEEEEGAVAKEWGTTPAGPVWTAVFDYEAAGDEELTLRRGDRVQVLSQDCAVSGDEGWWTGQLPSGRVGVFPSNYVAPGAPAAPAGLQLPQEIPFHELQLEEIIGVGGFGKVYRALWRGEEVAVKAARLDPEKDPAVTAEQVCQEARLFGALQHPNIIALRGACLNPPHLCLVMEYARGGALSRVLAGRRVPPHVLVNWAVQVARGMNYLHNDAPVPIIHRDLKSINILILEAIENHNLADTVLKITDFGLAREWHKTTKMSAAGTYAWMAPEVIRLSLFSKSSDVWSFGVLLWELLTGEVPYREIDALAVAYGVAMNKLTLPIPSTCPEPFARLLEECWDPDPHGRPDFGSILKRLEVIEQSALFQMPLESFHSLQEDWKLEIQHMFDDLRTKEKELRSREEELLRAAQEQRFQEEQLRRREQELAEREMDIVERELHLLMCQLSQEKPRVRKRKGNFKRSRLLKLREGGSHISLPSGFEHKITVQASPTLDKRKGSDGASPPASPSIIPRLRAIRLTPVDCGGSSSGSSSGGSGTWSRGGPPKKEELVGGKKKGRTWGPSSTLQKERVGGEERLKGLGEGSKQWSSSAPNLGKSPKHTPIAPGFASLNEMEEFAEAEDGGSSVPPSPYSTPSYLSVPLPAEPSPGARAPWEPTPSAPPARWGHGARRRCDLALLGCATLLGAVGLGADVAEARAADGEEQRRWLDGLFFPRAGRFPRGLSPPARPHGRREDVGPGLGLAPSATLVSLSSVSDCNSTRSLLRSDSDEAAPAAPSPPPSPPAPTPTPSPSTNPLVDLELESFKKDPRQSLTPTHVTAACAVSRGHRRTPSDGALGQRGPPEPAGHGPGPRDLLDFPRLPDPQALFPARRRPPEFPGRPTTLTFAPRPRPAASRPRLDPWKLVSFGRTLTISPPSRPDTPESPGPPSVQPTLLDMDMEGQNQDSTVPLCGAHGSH

## CCSCc1ccc2c(c1)c1c3c(c4c5cc(CSCC)ccc5n5c4c1n2[C@H]1C[C@](O)(C(=O)NCCOCCOCCOCC(=O)N[C@H](C(=O)N2C[C@H](O)C[C@H]2C(=O)N[C@@H](C)c2ccc(-c4scnc4C)cc2)C(C)(C)C)[C@]5(C)O1)CNC3=O
[1]
  Activity: Active
[2]
  Activity: inactive
[3]
  Activity: Active
[4]
  Activity: Tde
[5]
  T1/2: 4 h
[6]
  DC50: 300 nM
[7]
  Emax: 77%
MCF7 [8]
  Activity: inactive
MDA-MB-468 [9]
  Activity: inactive
[10]
  Activity: Active
[11]
  Activity: Active
[12]
  Activity: inactive
[13]
  Activity: Active
[14]
  Activity: Active
MDA-MB-468 [15]
  inhibition: Active
MDA-MB-468 [16]
  growth inhibition (GI): Active
MDA-MB-468 [17]
  growth inhibition (GI): Active
MDA-MB-468 [18]
  Activity: Active
MCF7 [19]
  Activity: inactive
[20]
  Activity: inactive
